What was measured:
[1] = biological target: T1, Adrenergic receptor alpha-1 (Rattus norvegicus, UniProt P15823+P23944+P43140); test: In vitro binding affinity measured on alpha-1 adrenergic receptor using [3H]prazosin as radioligand.; type: protein assay
T1 sequence (P15823 whole entry): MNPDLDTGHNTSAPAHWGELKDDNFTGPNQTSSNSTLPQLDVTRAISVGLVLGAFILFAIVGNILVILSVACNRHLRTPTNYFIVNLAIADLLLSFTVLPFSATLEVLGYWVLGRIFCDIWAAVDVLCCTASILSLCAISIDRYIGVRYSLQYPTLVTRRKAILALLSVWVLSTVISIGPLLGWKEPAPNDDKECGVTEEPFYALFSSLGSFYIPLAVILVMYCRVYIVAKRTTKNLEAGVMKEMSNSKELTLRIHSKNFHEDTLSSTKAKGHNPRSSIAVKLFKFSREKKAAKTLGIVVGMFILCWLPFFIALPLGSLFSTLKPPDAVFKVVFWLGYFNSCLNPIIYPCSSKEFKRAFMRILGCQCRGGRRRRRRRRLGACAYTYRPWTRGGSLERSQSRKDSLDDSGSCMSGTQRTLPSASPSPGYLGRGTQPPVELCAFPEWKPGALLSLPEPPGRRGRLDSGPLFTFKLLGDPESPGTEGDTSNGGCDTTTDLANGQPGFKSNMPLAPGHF
T1 sequence (P23944 whole entry): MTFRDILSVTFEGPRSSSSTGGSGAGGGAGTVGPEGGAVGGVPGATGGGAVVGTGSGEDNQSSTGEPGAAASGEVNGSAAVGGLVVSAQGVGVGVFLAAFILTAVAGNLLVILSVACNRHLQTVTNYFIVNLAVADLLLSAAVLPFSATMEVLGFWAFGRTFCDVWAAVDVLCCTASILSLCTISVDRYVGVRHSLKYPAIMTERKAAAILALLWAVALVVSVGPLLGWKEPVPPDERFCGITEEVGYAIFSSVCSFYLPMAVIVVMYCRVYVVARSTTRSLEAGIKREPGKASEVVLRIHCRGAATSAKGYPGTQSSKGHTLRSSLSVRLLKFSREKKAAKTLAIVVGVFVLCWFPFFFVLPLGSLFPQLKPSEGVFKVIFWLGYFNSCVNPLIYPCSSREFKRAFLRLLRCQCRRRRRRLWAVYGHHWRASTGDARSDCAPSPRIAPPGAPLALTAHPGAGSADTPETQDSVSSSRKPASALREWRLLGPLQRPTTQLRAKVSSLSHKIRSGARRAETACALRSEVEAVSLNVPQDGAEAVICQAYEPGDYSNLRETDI
T1 sequence (P43140 whole entry): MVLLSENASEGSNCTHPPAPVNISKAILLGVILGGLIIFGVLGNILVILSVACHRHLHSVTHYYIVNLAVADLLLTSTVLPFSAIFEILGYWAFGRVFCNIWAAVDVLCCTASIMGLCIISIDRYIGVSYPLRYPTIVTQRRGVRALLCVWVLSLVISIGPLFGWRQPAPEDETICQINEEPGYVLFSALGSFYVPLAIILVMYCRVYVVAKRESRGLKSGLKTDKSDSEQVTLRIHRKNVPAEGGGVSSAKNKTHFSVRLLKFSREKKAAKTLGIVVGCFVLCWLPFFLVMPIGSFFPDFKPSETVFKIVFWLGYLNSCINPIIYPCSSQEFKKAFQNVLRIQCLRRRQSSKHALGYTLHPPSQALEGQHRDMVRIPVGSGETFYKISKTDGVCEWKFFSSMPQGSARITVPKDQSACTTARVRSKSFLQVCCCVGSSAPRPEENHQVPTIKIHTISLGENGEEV

[2] = biological target: T2, 5-hydroxytryptamine receptor 1A (Rattus norvegicus, UniProt P19327); test: In vitro binding affinity measured on serotonin 5-hydroxytryptamine 1A receptor using [3H]8-OH-DPAT as radioligand.
T2 sequence (P19327 whole entry): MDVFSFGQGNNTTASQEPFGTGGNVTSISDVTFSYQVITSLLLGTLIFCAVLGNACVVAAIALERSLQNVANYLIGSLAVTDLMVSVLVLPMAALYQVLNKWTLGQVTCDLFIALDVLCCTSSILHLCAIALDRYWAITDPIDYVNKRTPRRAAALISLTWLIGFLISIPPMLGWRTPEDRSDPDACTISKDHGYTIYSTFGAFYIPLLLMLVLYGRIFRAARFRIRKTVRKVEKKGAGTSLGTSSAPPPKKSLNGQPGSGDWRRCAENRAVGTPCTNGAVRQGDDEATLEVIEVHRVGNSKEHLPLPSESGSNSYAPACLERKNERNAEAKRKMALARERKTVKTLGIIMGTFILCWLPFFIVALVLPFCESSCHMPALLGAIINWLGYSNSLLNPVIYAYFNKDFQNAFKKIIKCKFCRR

[3] = biological target: D(2) dopamine receptor (Rattus norvegicus, UniProt P61169); test: In vitro binding affinity measured on dopamine receptor D2 using [3H]spiroperidol as radioligand.
Summary of the method: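 IC50 came from 7–9 drug concentrations in triplicate, over 2–4 independent experiments, analysed with EBDA. Specific binding exceeded 75% of total.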

[4] = biological target: Serotonin 2 (5-HT2) receptor (Rattus norvegicus, UniProt P30994+P08909+P14842); test: In vitro binding affinity measured on serotonin 5-hydroxytryptamine 2 receptor using [3H]ketanserin as radioligand.; type: protein assay
[5] = biological target: Serotonin 1a (5-HT1a) receptor/Adrenergic receptor alpha-1 (Rattus norvegicus) (UniProt P15823+P23944+P43140+P19327); test: Selectivity ratio of IC50 value against alpha-1 receptor to that of 5-HT1A receptor.; type: protein assay
Summary of the method: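 Ratio of the α1 IC50 to the 5-HT1A IC50 ([3H]-8-OH-DPAT, rat cortex). For α1, male Sprague-Dawley rat cortex membranes were prepared in 50 mM Tris-HCl pH 7.7 with 10 μM pargyline and 0.1% ascorbate.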

[6] = Selectivity ratio of IC50 value against D-2 receptor to that of 5-HT1A receptor.
Summary of the method: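 Ratio of the D-2 IC50 to the 5-HT1A IC50. […] Each IC50 came from 7–9 concentrations in triplicate over 2–4 experiments (EBDA).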

[7] = species: Cavia porcellus; test: Selectivity as the ratio of IC50 value against sigma receptor to that of 5-HT1A receptor.
Summary of the method: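 Ratio of the σ IC50 to the 5-HT1A IC50. For σ, a P2 membrane fraction was prepared from whole male guinea pig brain without cerebellum in 50 mM Tris-HCl pH 7.4. [3H]DTG was 0.90 nM final, incubated 90 min at 25 °C, then filtered and counted. IC50 values came from 7–9 concentrations in triplicate (EBDA).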

D(2) dopamine receptor, sequence (P61169 whole entry): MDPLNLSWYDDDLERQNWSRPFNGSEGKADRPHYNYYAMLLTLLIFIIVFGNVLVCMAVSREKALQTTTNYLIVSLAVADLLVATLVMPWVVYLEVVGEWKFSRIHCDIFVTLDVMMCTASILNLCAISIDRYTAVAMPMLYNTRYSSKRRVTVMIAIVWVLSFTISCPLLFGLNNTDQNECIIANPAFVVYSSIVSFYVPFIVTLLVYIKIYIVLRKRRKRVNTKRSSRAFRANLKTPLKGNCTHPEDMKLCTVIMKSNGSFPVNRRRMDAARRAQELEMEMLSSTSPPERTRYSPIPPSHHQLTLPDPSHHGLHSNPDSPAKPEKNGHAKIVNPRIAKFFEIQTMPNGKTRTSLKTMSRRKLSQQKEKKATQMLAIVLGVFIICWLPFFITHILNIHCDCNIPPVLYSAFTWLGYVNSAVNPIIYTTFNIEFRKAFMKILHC

Compound | IC50 [1] [µM] | IC50 [2] [µM] | IC50 [3] [µM] | IC50 [4] [µM] | Selectivity [5] | Selectivity [6] | Selectivity [7]
COc1cccc2c1CCCC2CCCN1CCN(c2ccccc2)CC1 (stereo not drawn) | 0.0788 | 0.00036 | 0.0967 | 0.17 |  |  | 
COc1cccc2c1CCC=C2CCCN1CCN(c2ccccc2)CC1 | 0.049 |  | 0.303 | 0.204 |  |  | 
COc1ccc2c(c1)C(CCCN1CCN(c3ccccn3)CC1)=CCC2 | 0.152 | 0.0636 | 0.778 | 0.146 | 2.4 | 12 | 3.9
COc1ccc2c(c1)C(CCCN1CCN(c3ccccc3)CC1)CCC2 (stereo not drawn) | 0.184 | 0.00924 | 0.028 |  | 20 | 3 | 
COc1ccccc1N1CCN(CCCC2CCCc3ccccc32)CC1 (stereo not drawn) | 0.00014 | 0.00039 | 0.0247 | 0.155 | 0.36 | 63 | 
COc1ccc2c(c1)C(CCCN1CCN(c3ccccc3OC)CC1)=CCC2 | 0.0245 | 0.002 | 0.0906 | 0.391 | 12 | 45 | 114
COc1ccc2c(c1)C(CCCN1CCN(c3ccccc3OC)CC1)CCC2 (stereo not drawn) | 0.0432 | 0.0015 | 0.0515 | 0.22 |  |  | 
COc1ccc2c(c1)C(CCCN1CCN(c3cccc(C(F)(F)F)c3)CC1)CCC2 (stereo not drawn) | 2.93 | 0.0884 | 1.33 | 0.391 | 33 | 15 | 0.99
COc1ccccc1N1CCN(CCCC2=CCCc3c(OC)cccc32)CC1 | 0.0323 | 0.0088 | 0.0174 | 0.77 | 3.7 | 2 | 3.8
COc1cccc2c1CCCC2CCCN1CCN(c2ccccn2)CC1 (stereo not drawn) | 0.0314 | 0.00058 | 0.177 | 0.331 |  |  | 
COc1ccccc1N1CCN(CC/C=C2\CCCc3ccccc32)CC1 | 0.0036 | 0.00184 | 0.0127 | 0.147 | 2 | 6.9 | 30
COc1cccc2c1CCCC2CCCN1CCN(c2cccc(C(F)(F)F)c2)CC1 (stereo not drawn) | 7.17 | 0.146 | 0.472 |  | 49 | 3.2 | 
COc1cccc2c1CCC=C2CCCN1CCN(c2ccccn2)CC1 | 0.123 | 0.0014 | 0.119 | 0.205 |  |  | 
COc1ccccc1N1CCN(CC/C=C2\CCCc3c(OC)cccc32)CC1 | 0.006 | 0.00052 | 0.0113 | 0.667 | 12 | 22 | 100
COc1ccccc1N1CCN(CCCC2CCCc3c(OC)cccc32)CC1 (stereo not drawn) | 0.00194 | 0.00032 |  | 0.358 |  |  | 
COc1cccc2c1CCC=C2CCCN1CCN(c2cccc(C(F)(F)F)c2)CC1 | 0.278 | 0.0559 | 0.644 | 2.37 | 5 | 12 | 
COc1ccccc1N1CCN(CCCCC2=CCCc3c(OC)cccc32)CC1 | 0.0962 | 0.013 | 5.92 |  | 7.4 | 455 | 
COc1ccccc1N1CCN(CCNC2CCCc3c(OC)cccc32)CC1 (stereo not drawn) | 0.149 | 0.00701 | 0.618 | 3.34 | 21 | 88 | 22
COc1cccc2c1CCC/C2=C\CCN1CCN(c2ccccn2)CC1 | 0.0722 | 0.00035 | 0.15 | 0.417 |  |  | 
COc1ccc2c(c1)C(SCCN1CCN(c3ccccc3OC)CC1)CCC2 (stereo not drawn) | 0.116 | 0.00594 | 0.0502 | 0.111 | 20 | 8.5 | 20
COc1ccc2c(c1)C(CCCN1CCN(c3ccccn3)CC1)CCC2 (stereo not drawn) | 0.261 | 0.00338 | 0.328 | 0.288 | 77 | 97 | 37
COc1ccc2c(c1)C(CCCCN1CCN(c3ccccc3OC)CC1)CCC2 (stereo not drawn) | 0.0785 | 0.00883 | 0.0509 | 0.329 |  |  | 
COc1ccccc1N1CCN(CCCC2CCCc3ccsc32)CC1 (stereo not drawn) | 0.00126 | 0.00113 | 0.0241 | 0.147 |  |  | 
COc1ccccc1N1CCN(CCCCC2CCCc3c(OC)cccc32)CC1 (stereo not drawn) | 0.0783 | 0.00173 | 0.0154 |  | 45 | 8.9 | 
COc1ccccc1N1CCN(CCSC2CCCc3c(OC)cccc32)CC1 (stereo not drawn) | 0.12 | 0.00108 | 0.00783 |  | 111 | 7.3 | 
COc1ccc2c(c1)C(CCCN1CCN(c3ccccc3)CC1)=CCC2 | 0.157 | 0.147 | 0.777 | 0.119 |  |  | 
COc1ccc2c(c1)C(CCCCN1CCN(c3ccccc3OC)CC1)=CCC2 | 0.0153 | 0.00153 | 0.0106 | 0.209 |  |  | 
COc1ccc2c(c1)C(CCCN1CCN(c3cccc(C(F)(F)F)c3)CC1)=CCC2 | 3.07 | 0.138 | 1.29 | 1.17 | 22 | 9.4 | 

From ChEMBL document CHEMBL1128270 (J Med Chem, 1995)
